Measurements as given in ChEMBL document CHEMBL5260806, “Hydrogen peroxide activated quinone methide precursors with enhanced DNA cross-linking capability and cytotoxicity towards cancer cells” (Eur J Med Chem, 2017).
pIC50: −log10 of the molar value.

Assays:
IGROV-1 = experiment: Anticancer activity against human IGROV-1 cells assessed as cell growth inhibition incubated for 48 hrs by sulforhodamine B assay; assay type: functional
Procedure, shortened: (§1)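 NCI-60 screen: cell lines grown in RPMI 1640 with 5% FBS and 2 mM L-glutamine, plated in 96-well plates at 5,000–40,000 cells/well depending on doubling time. Each line has one single-dose arm at 10 µM and one dose-response arm giving GI50.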

BT-549 [1] = experiment: Anticancer activity against human BT-549 cells assessed as cell growth inhibition at 10 uM incubated for 48 hrs by sulforhodamine B assay; assay type: functional; conditions: read-out: GI; procedure, shortened: as §1
RXF 393 = experiment: Anticancer activity against human RXF 393 cells assessed as cell growth inhibition incubated for 48 hrs by sulforhodamine B assay; assay type: functional
Procedure, shortened: (§2)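 NCI DTP 60-cell-line screen run at National Cancer Institute. Cells grown in RPMI 1640 with 5% fetal bovine serum and 2 mM L-glutamine, seeded at 5,000–40,000 cells/well depending on doubling time. Single-dose screen at 10 µM gives growth percentage; dose-response series gives GI50.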

SK-MEL-28 [2] = experiment: Anticancer activity against human SK-MEL-28 cells assessed as cell growth inhibition at 10 uM incubated for 48 hrs by sulforhodamine B assay; assay type: functional; conditions: read-out: GI; procedure, shortened: as §2
HCC 2998 = experiment: Anticancer activity against human HCC 2998 cells assessed as cell growth inhibition incubated for 48 hrs by sulforhodamine B assay; assay type: functional; procedure, shortened: as §1
SF-295 = experiment: Anticancer activity against human SF-295 cells assessed as cell growth inhibition at 10 uM incubated for 48 hrs by sulforhodamine B assay; assay type: functional; conditions: read-out: GI; procedure, shortened: as §2
SF-539 = experiment: Anticancer activity against human SF-539 cells assessed as cell growth inhibition incubated for 48 hrs by sulforhodamine B assay; assay type: functional; procedure, shortened: as §2
HCT-15 = experiment: Anticancer activity against human HCT-15 cells assessed as cell growth inhibition incubated for 48 hrs by sulforhodamine B assay; assay type: functional; procedure, shortened: as §1
SK-MEL-5 = experiment: Anticancer activity against human SK-MEL-5 cells assessed as cell growth inhibition incubated for 48 hrs by sulforhodamine B assay; assay type: functional; procedure, shortened: as §2
NCI-H322M [3] = experiment: Anticancer activity against human NCI-H322M cells assessed as cell growth inhibition incubated for 48 hrs by sulforhodamine B assay; assay type: functional; procedure, shortened: as §2
SN12C [4] = experiment: Anticancer activity against human SN12C cells assessed as cell growth inhibition at 10 uM incubated for 48 hrs by sulforhodamine B assay; assay type: functional; conditions: read-out: GI
U-251 = experiment: Anticancer activity against human U-251 cells assessed as cell growth inhibition incubated for 48 hrs by sulforhodamine B assay; assay type: functional
ACHN = experiment: Anticancer activity against human ACHN cells assessed as cell growth inhibition incubated for 48 hrs by sulforhodamine B assay; assay type: functional; procedure, shortened: as §1
NCI-H460 = experiment: Anticancer activity against human NCI-H460 cells assessed as cell growth inhibition incubated for 48 hrs by sulforhodamine B assay; assay type: functional; procedure, shortened: as §2
[5] = Anticancer activity against human CLL cells assessed as reduction in cell viability incubated for 24 hrs by Annexin/PI staining based fluorescence assay; assay type: functional
Procedure, shortened: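 CLL lymphocytes were taken from patients' peripheral blood (n=3) by Ficoll-Hypaque, suspended in 10% autologous plasma in RPMI, and exposed to 1, 5, 10, 20, 50 and 100 µM. Viability was measured by annexin V/propidium iodide binding. IC50 comes from one representative patient.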

BT-549 [6] = experiment: Anticancer activity against human BT-549 cells assessed as cell growth inhibition incubated for 48 hrs by sulforhodamine B assay; assay type: functional; procedure, shortened: as §1
NCI-H522 [7] = experiment: Anticancer activity against human NCI-H522 cells assessed as cell growth inhibition at 10 uM incubated for 48 hrs by sulforhodamine B assay; assay type: functional; conditions: read-out: GI; procedure, shortened: as §2
RPMI-8226 [8] = experiment: Anticancer activity against human RPMI-8226 cells assessed as cell growth inhibition incubated for 48 hrs by sulforhodamine B assay; assay type: functional; procedure, shortened: as §2
Malme-3M = experiment: Anticancer activity against human Malme-3M cells assessed as cell growth inhibition incubated for 48 hrs by sulforhodamine B assay; assay type: functional; procedure, shortened: as §2
NCI-H322M [9] = experiment: Anticancer activity against human NCI-H322M cells assessed as cell growth inhibition at 10 uM incubated for 48 hrs by sulforhodamine B assay; assay type: functional; conditions: read-out: GI; procedure, shortened: as §2
SNB-19 = experiment: Anticancer activity against human SNB-19 cells assessed as cell growth inhibition at 10 uM incubated for 48 hrs by sulforhodamine B assay; assay type: functional; conditions: read-out: GI
DU-145 = experiment: Anticancer activity against human DU-145 cells assessed as cell growth inhibition at 10 uM incubated for 48 hrs by sulforhodamine B assay; assay type: functional; conditions: read-out: GI; procedure, shortened: as §1
HT-29 = experiment: Anticancer activity against human HT-29 cells assessed as cell growth inhibition at 10 uM incubated for 48 hrs by sulforhodamine B assay; assay type: functional; conditions: read-out: GI; procedure, shortened: as §1
MDA-MB-468 = experiment: Anticancer activity against human MDA-MB-468 cells assessed as cell growth inhibition incubated for 48 hrs by sulforhodamine B assay; assay type: functional; procedure, shortened: as §2
UO-31 = experiment: Anticancer activity against human UO-31 cells assessed inhibition of cell growth after 48 hrs by CellTiter-Glo luminescent assay; assay type: functional, cell-based; conditions: UO-31, 48 h
Procedure, shortened: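 Renal lines grown in RPMI 1640 with 5% FBS and 2 mM L-glutamine, seeded into 384-well plates at 5,000–10,000 cells/well, held 2–3 h at 37 °C, 5% CO2. DMSO stocks (20 mM) serially halved ten times and added at 1:100. Cells exposed 48 h at 37 °C; CellTiter-Glo added, 10 min at room temperature, luminescence read.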

MDA-MB-231 = experiment: Anticancer activity against human MDA-MB-231 cells assessed as cell growth inhibition incubated for 48 hrs by sulforhodamine B assay; assay type: functional; procedure, shortened: as §2
SNB-75 = experiment: Anticancer activity against human SNB-75 cells assessed as cell growth inhibition incubated for 48 hrs by sulforhodamine B assay; assay type: functional
NCI-H522 [10] = experiment: Anticancer activity against human NCI-H522 cells assessed as cell growth inhibition incubated for 48 hrs by sulforhodamine B assay; assay type: functional; procedure, shortened: as §2
SR = experiment: Anticancer activity against human SR cells assessed as cell growth inhibition at 10 uM incubated for 48 hrs by sulforhodamine B assay; assay type: functional; conditions: read-out: GI
SK-MEL-28 [11] = experiment: Anticancer activity against human SK-MEL-28 cells assessed as cell growth inhibition incubated for 48 hrs by sulforhodamine B assay; assay type: functional; procedure, shortened: as §2
M14 = experiment: Anticancer activity against human M14 cells assessed as cell growth inhibition at 10 uM incubated for 48 hrs by sulforhodamine B assay; assay type: functional; conditions: read-out: GI; procedure, shortened: as §1
HL-60 = experiment: Anticancer activity against human HL-60 cells assessed as cell growth inhibition at 10 uM incubated for 48 hrs by sulforhodamine B assay; assay type: functional; conditions: read-out: GI; procedure, shortened: as §1
CCRF-CEM = experiment: Anticancer activity against human CCRF-CEM cells assessed as cell growth inhibition at 10 uM incubated for 48 hrs by sulforhodamine B assay; assay type: functional; conditions: read-out: GI; procedure, shortened: as §1
SN12C [12] = experiment: Anticancer activity against human SN12C cells assessed as cell growth inhibition incubated for 48 hrs by sulforhodamine B assay; assay type: functional
HOP-62 = experiment: Anticancer activity against human HOP-62 cells assessed as cell growth inhibition at 10 uM incubated for 48 hrs by sulforhodamine B assay; assay type: functional; conditions: read-out: GI; procedure, shortened: as §1
EKVX = experiment: Anticancer activity against human EKVX cells assessed as cell growth inhibition incubated for 48 hrs by sulforhodamine B assay; assay type: functional; procedure, shortened: as §1
LOX IMVI = experiment: Anticancer activity against human LOX IMVI cells assessed as cell growth inhibition at 10 uM incubated for 48 hrs by sulforhodamine B assay; assay type: functional; conditions: read-out: GI; procedure, shortened: as §1
RPMI-8226 [13] = experiment: Anticancer activity against human RPMI-8226 cells assessed as cell growth inhibition at 10 uM incubated for 48 hrs by sulforhodamine B assay; assay type: functional; conditions: read-out: GI; procedure, shortened: as §2

In the case of `COc1cc(CBr)c(B2OC(C)(C)C(C)(C)O2)c(CBr)c1`, the GI50 (IGROV-1) was 2000 nM, the inhibition of growth at 10 µM (BT-549 [1]) was under 50% and the GI50 (RXF 393) was 2000 nM. It also gave an inhibition of growth at 10 µM (SK-MEL-28 [2]) of under 50%, a GI50 (HCC 2998) of 2000 nM and an inhibition of growth at 10 µM (SF-295) of under 50%. It also gave a GI50 (SF-539) of 2000 nM, a GI50 (HCT-15) of 2000 nM and a GI50 (SK-MEL-5) of 2000 nM. It also gave a GI50 (NCI-H322M [3]) of 2000 nM, an inhibition of growth at 10 µM (SN12C [4]) of under 50% and a GI50 (U-251) of 2000 nM. The GI50 (ACHN) was 2000 nM, the GI50 (NCI-H460) was 2000 nM and the pIC50 [5] was 4.55. The GI50 (BT-549 [6]) was 2000 nM, the inhibition of growth at 10 µM (NCI-H522 [7]) was under 50% and the GI50 (RPMI-8226 [8]) was 2000 nM. For the same compound, the GI50 (Malme-3M) was 2000 nM, the inhibition of growth at 10 µM (NCI-H322M [9]) was under 50% and the inhibition of growth at 10 µM (SNB-19) was under 50%. For the same compound, the inhibition of growth at 10 µM (DU-145) was under 50%, the inhibition of growth at 10 µM (HT-29) was under 50% and the GI50 (MDA-MB-468) was 2000 nM. The pIC50 (UO-31) was 4.97, the GI50 (MDA-MB-231) was 2000 nM and the GI50 (SNB-75) was 2000 nM. It also gave a GI50 (NCI-H522 [10]) of 2000 nM, an inhibition of growth at 10 µM (SR) of under 50% and a GI50 (SK-MEL-28 [11]) of 2000 nM. The inhibition of growth at 10 µM (M14) was under 50%, the inhibition of growth at 10 µM (HL-60) was under 50% and the inhibition of growth at 10 µM (CCRF-CEM) was under 50%. It also gave a GI50 (SN12C [12]) of 2000 nM, an inhibition of growth at 10 µM (HOP-62) of under 50% and a GI50 (EKVX) of 2000 nM. For the same compound, the inhibition of growth at 10 µM (LOX IMVI) was under 50% and the inhibition of growth at 10 µM (RPMI-8226 [13]) was under 50%.
